Screens: PubChem BioAssay, PCMD
Most compounds without a hit are left out; they make up all but 1% or so of the library.
hK5 inh – inhibitors of human kallikrein 5; inhibition, % at 5 µM; 0.59% of 210,000 active; Q9Y337; AID 873; recombinant hK5, fluorogenic AMC substrate cleavage;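 active = inhibition of 40% or more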
Target sequence (Q9Y337 67-293 limits assumed): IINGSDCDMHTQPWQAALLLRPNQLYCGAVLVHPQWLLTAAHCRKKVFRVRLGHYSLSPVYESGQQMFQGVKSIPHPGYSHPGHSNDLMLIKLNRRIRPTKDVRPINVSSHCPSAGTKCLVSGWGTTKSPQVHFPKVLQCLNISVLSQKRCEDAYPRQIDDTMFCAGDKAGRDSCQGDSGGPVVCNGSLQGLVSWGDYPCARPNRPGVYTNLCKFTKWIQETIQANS
FXIIa inh 1536 – factor XIIa (human) inhibition; inhibition, % at 5 µM; P00748; 0.3% of 220,000 active; purified FXIIa, Boc-QGR-AMC fluorogenic substrate, 2 h; in the data active = inhibition above about 40%
thrombin 1536 – thrombin (human) inhibition. P00734. alpha-thrombin, Boc-VPR-AMC fluorogenic substrate cleavage. inhibition, % at 5 µM. 0.26% of 220,000 active;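 active = inhibition at or above 40%; inactive = inhibition below 40%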
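Material: human alpha-thrombin enzyme / Medium: pH 7.5 Tris (50 mM) with NaCl 150 mM, Tween 20 0.05% / Compound: single-point dosing at 5 µM, 0.2% DMSO / Incubation: enzyme reaction carried out at room temperature / Detection: AMC fluorescence, 355/460 nm / Read-out basis: percent inhibition scaled between no-compound controls and no-enzyme blanks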
FXIa inh 1536 – blocks human coagulation factor XIa protease activity. P03951. purified FXIa, Boc-Glu-Ala-Arg-AMC fluorogenic substrate. inhibition, % at 5 µM. 0.14% of 220,000 active;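 active = inhibition of at least 40%; inactive = inhibition below 40%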;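 note: fluorescence of freed AMC excited at 355 nm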
Of the large screens only hits and unclear results are named; the others gave an inactive call.

COc1cc(Cl)c(S(=O)(=O)N2CC(C)OC(C)C2)cc1Cl (stereo not given)	hK5 inh 54
OCC1OC(n2cnc3ccccc32)CC1O (stereo not given)	none
CCOc1ccccc1NC(=O)COC(=O)c1cc(C(=O)OC)cc([N+](=O)[O-])c1	none
O=[N+]([O-])c1cccc(-c2cc3cccc[n+]3cc2-c2cccc([N+](=O)[O-])c2)c1	hK5 inh 46
CN(C(=O)COC(=O)c1ccccc1SCC(=O)NC1CCCCCCC1)C1CCS(=O)(=O)C1 (stereo not given)	none
CC(C)(C)OC(=O)NNC(=O)Nc1ccccc1C(F)(F)F	none
O=C(NCCCN1CCCC1)c1ccc2c(Cl)c3c(nc2c1)CCCC3	FXIIa inh 1536 41
Cc1cc(Cl)c(S(=O)(=O)N2CCCCCC2)cc1OCC(N)=O	hK5 inh 41
CC(=O)N1CCC(N(CCN2CCOCC2)C(=S)Nc2cc(C)ccc2C)CC1	hK5 inh 51
Oc1ccc(/C=N/Nc2nc(-c3cccnc3)nc3ccccc23)c(O)c1	FXIa inh 1536 42
CCCCC(=O)Nc1cc(C(=O)NCCc2ccccc2)ccc1Cl	hK5 inh 63
COc1ccc(C2NC(c3ccc(OC)cc3)C(c3ccccc3)C(=O)C2c2ccccc2)cc1 (stereo not given)	none
CCCCNC(=O)Cc1cc(=O)[nH]c(=O)[nH]1	none
CCCC1=NCCn2cccc21	none
Cc1ccccc1NC(=S)NCc1ccco1	none
COc1cccc(-n2c(SCC(=O)Nc3ccc4c(c3)CCC4)nc3ccccc3c2=O)c1	hK5 inh 45, thrombin 1536 54
Cc1ccc(OCC(=O)N2CCC(N3CCCCCC3)CC2)cc1	thrombin 1536 42
Cc1cccc2c(=O)c(Br)c(C)n(Cc3ccccc3)c12	none
CCC(=O)OCCn1c(=O)c2cc3c(=O)n(CCOC(=O)CC)c(=O)c3cc2c1=O	FXIIa inh 1536 54
CC1CCCCC1NC(=O)CN1C(=O)CSc2cc(S(=O)(=O)N3CCCCCC3)ccc21 (stereo not given)	none
O=C(Nc1ccc(N2CCOCC2)cc1)c1ccc(S(=O)(=O)NCc2ccco2)cc1	none
CS(=O)(=O)N1CCN(Cc2ccc([N+](=O)[O-])cc2)CC1	hK5 inh 51
COCCCNC(=O)/C(=C\c1cccn1C)NC(=O)c1cccs1	thrombin 1536 50
CCOC(=O)Cn1cncc1-c1ccc([N+](=O)[O-])cc1	none
O=C1COc2ccc(C(=O)c3ccccc3C(=O)NCc3ccccc3)cc2N1	none
CN(C)c1ccc(C(=S)N2CCN(c3ccc([N+](=O)[O-])cc3)CC2)cc1	FXIIa inh 1536 49, FXIa inh 1536 52
COc1cc([N+](=O)[O-])cc2sc(NC(C)=O)nc12	FXIa inh 1536 60
Cc1ccccc1N1CCN(Cc2c[nH]c3ccccc23)CC1	FXIIa inh 1536 48
O=C(Cn1nnc(-c2cccs2)n1)NCCc1ccccc1	none
CCCn1cc(C(=O)OCC)c(=O)c2cc(F)c(F)cc21	FXIa inh 1536 65
Clc1ccc(-c2csc(N3CCOCC3)n2)cc1	hK5 inh 45, FXIa inh 1536 48
O=C(c1ccccc1)c1ccc2nc(-c3ccco3)c(-c3ccco3)nc2c1	none
CCOc1cccc(C(=O)NC(=S)Nc2ccc(Cl)cc2C(=O)O)c1	none (no result: FXIIa inh 1536)
O=[N+]([O-])c1ccc(C(=S)N2CCN(c3ccc(F)cc3)CC2)cc1	none
Cc1nn(C(C)C(=O)NCCCc2ccccc2)c(=O)c2cc3occc3n12 (stereo not given)	none
CC(C)(C)OC(=O)N[C@@H](Cc1ccccc1)c1nnc(S(=O)(=O)Cc2ccccc2)o1	none
COc1cc(NC(C(=O)Nc2cccc(C(C)=O)c2)c2ccccc2)cc(OC)c1OC (stereo not given)	none
COc1ccc(S(=O)(=O)N2CCCC2C(=O)NCc2cccs2)cc1 (stereo not given)	hK5 inh 48
O=C(CCSc1ccccc1)N1CCOCC1	none
CSc1cccc(NC(=O)C2CCN(C(=O)c3ccccc3C)CC2)c1	none
COc1ccccc1CNC(=O)CSc1nc2ccccc2c(=O)n1CCCN1CCOCC1	none
COc1cccc(NC(=O)Nc2cccnc2)c1	hK5 inh 71, FXIIa inh 1536 40
O=C(OCCCC(=O)N1CCOCC1)c1ccccc1	hK5 inh 42
COc1cccc2cc(C(=O)N3CCN(C45CC6CC(CC(C6)C4)C5)CC3)c(=O)oc12	hK5 inh 65
CC(CNc1ccccc1O)C(=O)O (stereo not given)	none
COc1ccc(C2N3CC4(C)CN2CC(C)(C3)C4=O)cc1OC (stereo not given)	hK5 inh 61
CCOc1cc(S(=O)(=O)NCCc2ccc(OC)c(OC)c2)c(OCC)cc1-n1cnnn1	none
CCCCOc1ccccc1NC(=O)CC1SC(=NCC)N(CC)C1=O (stereo not given)	none
CCOC(=O)c1cccc(NC(=O)C2(S(=O)(=O)c3ccc(Cl)cc3)CC2)c1	none
O=C(Cc1ccccc1[N+](=O)[O-])Nc1ccccc1C(=O)N1CCCC1	FXIIa inh 1536 85
CCOC(=O)COc1ccc2nsnc2c1Cl	hK5 inh 102
O=[N+]([O-])c1ccc(N2CCCCC2)cc1	hK5 inh 40
Cc1c(NC(=O)CN2CCCc3ccccc32)c(=O)n(-c2ccccc2)n1C	hK5 inh 144
CCc1ccc(NC(=O)c2ccc3ncsc3c2)cc1	hK5 inh 40
CC(C)N(C)CCOC(=O)/C=C/c1ccccc1	hK5 inh 41
COc1ccc(-c2nc(N)n(C(=O)c3cccs3)n2)cc1	none
O=C1OC(Nc2ccc(F)c([N+](=O)[O-])c2)c2ccccc21 (stereo not given)	thrombin 1536 50, FXIa inh 1536 44
CCC(C)[C@@H](NC(=O)OC(C)(C)C)c1nnc(S(=O)(=O)Cc2cccc(C)c2)o1 (stereo not given in full)	thrombin 1536 51
COc1ncnc2c1sc1nc(-c3ccccc3)c3c(c12)CCCC3	none
COc1ccc(OCC(O)CNC(=O)/C=C/c2cccc([N+](=O)[O-])c2)cc1 (stereo not given)	none
CN1CCN(C(CNS(=O)(=O)c2ccc(Cl)cc2)c2cccnc2)CC1 (stereo not given)	hK5 inh 42
COC(=O)CNC(=O)CNC(=O)Nc1ccccc1Cl	hK5 inh 41
O=c1[nH]nc(Cc2ccc(Cl)cc2)c2ccccc12	hK5 inh 54
CC(C)(C)S(=O)(=O)c1c(C(=O)O)cccc1C(=O)O	none
Cc1ccc(S(=O)(=O)N/N=C\c2cn(-c3ccccc3)nc2-c2ccccc2)cc1	none
Cc1ccc(/C=c2\sc3nc(-c4ccccc4Br)nn3c2=O)o1	thrombin 1536 104
COc1ccc(C(=O)CSc2nnc(CNC(=O)c3ccco3)n2C)cc1	none
